Data as given in publication PMC10009879 (RSC Advances, 2023).
Values after ≈ are worked out from the molar mass of the structure shown.

Tests used:
[1] = tested on: α-glucosidase; settings: cited from earlier work
[2] = tested on: α-glucosidase; assay: α-Glucosidase inhibition type and inhibition constants by Lineweaver–Burk plots; type: biochemical, Saccharomyces cerevisiae
In short: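 Yeast (Saccharomyces cerevisiae) α-glucosidase with 4-nitrophenyl […]-D-glucopyranoside (pNPG) as substrate. The test compound was run at 0, 1.98, 3.97 and 7.93 μM, each in three replicates. Inhibition type was assigned from Lineweaver–Burk plots using a modified published method. Ki (free enzyme) and K′i (enzyme–substrate complex) were derived from the same data.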

[3] = tested on: α-glucosidase; assay: Screening of α-glucosidase inhibitory activity; type: biochemical, Saccharomyces cerevisiae; settings: times better than acarbose
[4] = molecular target: α-glucosidase; settings: previous study; ref Zhang et al., 23; cited from earlier work
[5] = tested on: STZ-induced diabetic rats; settings: cited from earlier work
[6] = tested on: mice fed a high fat and high sucrose diet; settings: cited from earlier work
[7] = molecular target: yeast α-glucosidase; settings: in vitro; cited from earlier work

## O=c1c(O)c(-c2ccc(O)cc2)oc2cc(O)cc(O)c12 [Compound 3, kaempferol]
[1]
  α-glucosidase inhibition: ~95.1%

## O=c1c(O)c(-c2ccc(O)c(O)c2)oc2c(Br)c(O)cc(O)c12 [Compound 5a, 8-Bromoquercetin]
[2]; Lineweaver–Burk plots, 0, 1.98, 3.97, 7.93 μM
  type of α-glucosidase inhibition: mixed mode inhibitor
[2]; read-out: inhibition constant binding with the free enzyme (Ki), secondary plot
  Ki: 5.58 ± 0.35 µM
[2]; secondary plot
  inhibition constant binding with the enzyme–substrate complex (K′i): 10.33 ± 0.85 µM
[3]
  α-glucosidase inhibition relative to the standard drug acarbose: thirty-seven times better

## C[C@@H]1O[C@@H](Oc2c(-c3ccc(O)c(O)c3)oc3cc(O)cc(O)c3c2=O)[C@H](O)[C@H](O)[C@H]1O [Compound 6, quercitrin]
[4]
  IC50 α-glucosidase inhibition: 215 ± 4 µg/mL (≈ 480 µM)

## O=c1c(O)c(-c2cc(O)c(O)c(O)c2)oc2cc(O)cc(O)c12 [myricetin]
[5]
  effect on fasting blood glucose level: cut down the fasting blood glucose level
[6]
  effect on fasting blood glucose level: cut down the fasting blood glucose level
[7]
  IC50 yeast α-glucosidase: 5 µg/mL (≈ 15.7 µM)
